Calls of active or inactive are those of the source. No cut-off for these calls is given here.
How the values were obtained:
[1] = Cytostatic activity against human NCI60 cells by SRB assay; type: functional; settings: for CC50: read-out: LC50 (the source's name)
Method in brief: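 NCI screen: single 10 μM dose first; active compounds then run at five concentrations on the same cell panel to give GI50, TGI and LC50, reported as averages over all cell lines; mean of two 5-dose tests, or one test where noted.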

Nicotiana tabacum = experiment: Induction of morphological changes of golgi apparatus in tobacco mesophyll protoplast expressing Man1-RFP at 90 uM after 30 mins by confocal laser scanning microscopic analysis; type: functional
Method in brief: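 Nicotiana tabacum cv. Petit Havana mesophyll protoplasts transiently expressing cis-Golgi marker Man1-RFP, treated 30 min with 90 μM compound (dissolved in DMSO) in half MS medium, untreated controls; observed by CLSM with 63× water-immersion objective.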

[2] = Cytotoxicity against human HeLa R19 cells assessed as reduction of cell viability at 0.5 to 50 uM by MTS assay; type: cell-based; settings: hela r19, 50 µM
Coxsackievirus B3 [3] = experiment: Antiviral activity against Coxsackievirus B3 infected in human HeLa R19 cells assessed as inhibition of viral replication at 5 to 50 uM after 7 hrs by luciferase reporter gene assay; type: functional, organism-based
Method in brief: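 HeLa R19 subconfluent monolayers infected 30 min at 37 °C with Renilla luciferase-expressing CVB3, MOI 0.1 CCID50; virus replaced by medium with 0.5, 5 or 50 μM compound (5 mM DMSO stock) or matching DMSO. After 7 h, lysed and Renilla luciferase read; triplicates normalized to same-DMSO-dilution controls, shown as means ± SEM on log scale.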

HeLa [4] = experiment: Induction of golgi apparatus disassembly in human HeLa cells at 5 uM after 30 to 60 mins by confocal microscopic analysis; type: functional, cell-based
Method in brief: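 HeLa cells in DMEM, 10% FBS, penicillin/streptomycin, 2 mM L-glutamine, exposed to 5 μM final compound at 37 °C for 30 or 60 min; fixed 4% paraformaldehyde 20 min, NH4Cl quench, 0.5% Triton X-100 permeabilization, 5% BSA block, anti-GM130 (cis Golgi) with Alexa 546 secondary; confocal imaging.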

Coxsackievirus B3 [5] = experiment: Antiviral activity against Coxsackievirus B3 infected in human HeLa R19 cells assessed as inhibition of viral replication at 0.5 uM after 7 hrs by luciferase reporter gene assay; type: functional, organism-based
Method in brief: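 HeLa R19 subconfluent monolayers infected 30 min at 37 °C with Renilla luciferase-expressing CVB3 (RLuc-CVB3), MOI 0.1 CCID50; inoculum replaced by medium with compound (0.5, 5 or 50 μM final; 5 mM DMSO stock) or matched DMSO control. After 7 h, cells lysed and Renilla luciferase read as replication measure; triplicates normalized to mean of same-DMSO-dilution controls.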

HeLa [6] = experiment: Induction of golgi apparatus disassembly in human HeLa cells at 5 uM incubated for 60 mins followed by compound washout measured after 2 hrs by confocal microscopic analysis; type: functional, cell-based
Method in brief: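 Reassembly: HeLa cells given 5 μM final compound for 60 min at 37 °C, drug removed, then 2 h further in drug-free medium; fixed, anti-GM130 immunolabeled (paraformaldehyde fixation, Triton permeabilization, BSA block, Alexa 546 secondary) and examined by confocal microscopy; untreated medium controls.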

Arabidopsis thaliana = experiment: Induction of morphological changes of golgi apparatus in Arabidopsis thaliana root cells expressing ST-YFP/VHAa1-RFP at 90 uM after 30 mins by confocal laser scanning microscopic analysis; type: functional
Method in brief: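 Arabidopsis thaliana stably expressing VHAa1-RFP/N-ST-YFP grown from surface-sterilized seed on half-strength MS, 1% sucrose, 22 °C, 16 h days; roots treated 30 min with 90 μM compound (DMSO solution) in half MS medium, untreated controls; imaged by CLSM with 63× water-immersion objective.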

[7] = Toxicity in ip dosed mouse; type: organism-based; settings: in vivo

SMILES | GI50 [1] [µM] | TGI [1] [µM] | CC50 [1] [µM] | Activity (Nicotiana tabacum) | Activity [2] | inhibition (Coxsackievirus B3 [3]) | Activity (HeLa [4]) | inhibition (Coxsackievirus B3 [5]) | Activity (HeLa [6]) | Activity (Arabidopsis thaliana) | LD50 [7] [mg/kg]
O=C1/C=C/[C@@H](O)[C@@H]2C[C@@H](O)C[C@H]2/C=C/CCC[C@H](CCc2ccc3cccnc3c2)O1 | 0.262 | 7.61 | 63.9 | Active |  |  |  |  |  |  | 
O=C1/C=C/[C@@H](O)[C@@H]2C[C@@H](O)C[C@H]2/C=C/CCC[C@H](CCc2ccc(C(F)(F)F)cc2)O1 | 0.212 | 5.97 | 66.2 | Active | Non-toxic | Active | Active | Active | inactive |  | 
O=C1/C=C/[C@@H](O)[C@@H]2C[C@@H](O)C[C@H]2/C=C/CCC[C@H](CO)O1 | 2.57 | 38 | 85.1 |  |  |  |  |  |  |  | 
C=C[C@H]1CCC/C=C/[C@@H]2C[C@H](O)C[C@H]2[C@H](O)/C=C/C(=O)O1 | 0.0319 | 4.91 | 39 |  | Non-toxic | Active | Active |  |  | Active | 
O=C1/C=C/[C@@H](O)[C@@H]2C[C@@H](O)C[C@H]2/C=C/CCC[C@H](CCc2ccccc2)O1 | 0.0299 | 2.04 | 40 | Active | Non-toxic | Active |  |  | inactive |  | 
CC(=O)Nc1ccc(CC[C@H]2CCC/C=C/[C@@H]3C[C@H](O)C[C@H]3[C@H](O)/C=C/C(=O)O2)cc1 | 0.152 | 5.7 | 51.6 | Active | Non-toxic | Active |  |  |  |  | 
O=C1/C=C/[C@@H](O)[C@@H]2C[C@@H](O)C[C@H]2/C=C/CCCCO1 | 0.631 | 20.9 | 69.2 |  |  |  |  |  |  |  | 
O=C1/C=C/[C@@H](O)[C@@H]2C[C@@H](O)C[C@H]2/C=C/CCC[C@H](CCc2cccc3ccccc23)O1 | 0.0739 | 2.28 | 25.1 |  | Non-toxic | Active |  |  | inactive |  | 
O=C1/C=C/[C@@H](O)[C@@H]2C[C@@H](O)C[C@H]2/C=C/CCC[C@H](CCOCc2ccccc2)O1 | 0.0809 | 5.05 | 35.5 |  | Non-toxic | Active |  |  |  |  | 
Nc1ccc(CC[C@H]2CCC/C=C/[C@@H]3C[C@H](O)C[C@H]3[C@H](O)/C=C/C(=O)O2)cc1 | 0.0343 | 2.68 | 56.3 |  |  |  |  |  |  |  | 
CC[C@H]1CCC/C=C/[C@@H]2C[C@H](O)C[C@H]2[C@H](O)/C=C/C(=O)O1 | 0.0446 | 5.82 | 35.8 |  |  |  |  |  |  | Active | 
O=C1/C=C/[C@@H](O)[C@@H]2C[C@@H](O)C[C@H]2/C=C/CCC[C@H](CCc2ccc(F)cc2)O1 |  |  |  |  | Non-toxic | Active |  |  |  |  | 
O=C1/C=C/[C@@H](O)[C@@H]2C[C@@H](O)C[C@H]2/C=C/CCC[C@H](CCO)O1 | 0.178 | 7.69 | 47.6 |  | Non-toxic | Active |  |  |  |  | 
COCC[C@H]1CCC/C=C/[C@@H]2C[C@H](O)C[C@H]2[C@H](O)/C=C/C(=O)O1 | 0.0902 | 5.78 | 42.3 |  | Non-toxic | Active |  |  |  |  | 
C[C@H]1CCC/C=C/[C@@H]2C[C@H](O)C[C@H]2[C@H](O)/C=C/C(=O)O1 [BREFELDIN A] | 0.0206 | 3.48 | 52.6 | Active | Non-toxic | Active | Active | Active | inactive | Active | > 200
CC(=O)[C@H]1CCC/C=C/[C@@H]2C[C@H](O)C[C@H]2[C@H](O)/C=C/C(=O)O1 | 0.594 | 13.3 | 61.7 |  | Non-toxic | Active |  |  |  |  | 
O=C1/C=C/[C@@H](O)[C@@H]2C[C@@H](O)C[C@H]2/C=C/CCC[C@H](C(F)(F)F)O1 | 0.321 | 5.49 | 48.2 |  |  |  |  |  |  |  | 
C=C[C@@H]1CCC/C=C/[C@@H]2C[C@H](O)C[C@H]2[C@H](O)/C=C/C(=O)O1 | 0.631 | 17.8 | 66.3 |  |  |  |  |  |  |  | 
